Shown are actives, neighbours in structure and some others; about 3.1% of the full set was active somewhere.
OX1R antag-1 – blocks the human orexin 1 receptor; CHO/OX1R cells, Fluo-8 calcium fluorescence, orexin A; AID 434989; O43613; inhibition, % at 5 µM; 0.43% of 330,000 active;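 active = inhibition above its plate's threshold, mean inhibition of all tested compounds on the plate plus 3 SD, cut at about 37% in these data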
Target sequence (O43613 whole entry, looked up): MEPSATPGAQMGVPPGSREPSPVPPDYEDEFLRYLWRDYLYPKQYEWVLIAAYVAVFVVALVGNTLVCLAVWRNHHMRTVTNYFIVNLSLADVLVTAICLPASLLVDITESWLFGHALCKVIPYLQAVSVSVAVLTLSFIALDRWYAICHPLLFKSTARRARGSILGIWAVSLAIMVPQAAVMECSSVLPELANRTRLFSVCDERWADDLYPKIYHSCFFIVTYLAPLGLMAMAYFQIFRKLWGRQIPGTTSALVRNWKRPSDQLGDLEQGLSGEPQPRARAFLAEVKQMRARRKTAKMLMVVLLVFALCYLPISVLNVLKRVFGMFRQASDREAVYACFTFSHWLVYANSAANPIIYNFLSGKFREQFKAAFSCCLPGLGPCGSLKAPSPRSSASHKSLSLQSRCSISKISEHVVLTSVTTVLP
OX1R antag-2 – blocks the human orexin 1 receptor; AID 485270; inhibition, % at 6.6 µM; OX1R-expressing cells, FRET antagonist read-out; 1.8% of 330,000 active; O43613; in the data active = inhibition mostly above about 38%, no sharp cut-off; inactive = mostly below about 40%
GPR7 antag – blocks human GPR7 receptor signaling; P48145; GPR7-expressing cells, fluorescence antagonist assay; inhibition, % at 4.4 µM; 1.1% of 290,000 active; AID 1861; in the data active = inhibition above about 16%, passing the limit was not always enough;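 note: cells stimulated with the agonist NPW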
GalR3 antagonist – human GalR3 antagonism. 0.44% of 360,000 active. inhibition, % at 3 µM. HEK293 GalR3-CNG cAMP membrane potential fluorescence; galR3 body fused to GalR1 C-terminus;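 active = inhibition above the screen-wide average plus 3 SD, cut at about 13% in these data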;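 note: forskolin and galanin both at EC90 stimulate the cells; cAMP rise reported by CNG channel membrane potential dye signal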
Target sequence (O60755 1-299 limits assumed): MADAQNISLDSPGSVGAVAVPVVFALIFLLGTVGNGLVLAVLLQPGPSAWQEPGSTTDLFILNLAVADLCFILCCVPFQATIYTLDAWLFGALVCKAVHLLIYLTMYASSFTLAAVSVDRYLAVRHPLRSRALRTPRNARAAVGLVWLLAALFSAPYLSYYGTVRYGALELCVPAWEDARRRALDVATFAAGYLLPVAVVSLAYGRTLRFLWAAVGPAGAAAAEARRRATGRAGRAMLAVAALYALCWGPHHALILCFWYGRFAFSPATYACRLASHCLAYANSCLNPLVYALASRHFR
CHO parental Ca – counter-screen: ATP calcium response change in parental CHO cells | AID 463079 | parental CHO-K1, ATP-induced calcium, Fluo-8 fluorescence | inhibition, % at 5.6 µM | 0.63% of 330,000 active;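 active = inhibition above that plate's mean sample inhibition plus 3 SD, cut at about 26% in these data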
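Material: parental CHO cells / Compound: single nominal dose of 5.6 µM per compound / Signal: Fluo-8 fluorescence / Replicates: singlicate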
Each line names hits and unclear results; the compound was inactive in the other large screens.

O=C(O)c1ccc(NC2=C/C(=N/S(=O)(=O)c3cccs3)c3ccccc3C2=O)cc1	none (no result: OX1R antag-1, OX1R antag-2, GPR7 antag, CHO parental Ca)
COc1ccc2c(c1)[C@@]1(OCCC=C[C@H]1C)C(=O)N2CC1CC1	none (no result: OX1R antag-1, OX1R antag-2, GPR7 antag, CHO parental Ca)
O=C(CN1C(=O)NC2(CCCC2)C1=O)Nc1cccc(Cl)c1	none
COCc1ccc(C(=O)Nc2cccc(S(=O)(=O)N(C)c3ccccc3)c2)cc1	none (no result: GPR7 antag)
Cc1cccc(C(=O)NNC(=O)c2c(O)c3ccccc3n(C)c2=O)c1	CHO parental Ca 40.0
COc1cccc(NC(=O)CN(C)C(=O)CSc2nc3ccccc3s2)c1	OX1R antag-2 53.7 (no result: GPR7 antag)
On1ccccc1=S	OX1R antag-1 36.5, CHO parental Ca 40.5 (no result: GPR7 antag)
O=c1cc(-c2cccnc2)oc2c1ccc1ccccc12	OX1R antag-2 36
Cc1ccc(C(=O)N/N=C/c2ccc([N+](=O)[O-])s2)cc1	none
O=C(COC(=O)c1ccccc1O)NCc1ccc2c(c1)OCO2	none (no result: GPR7 antag)
Cn1c(=O)c2c(SCCN3CCOCC3)nc(C3CCCC3)nc2n(C)c1=O	none
O=C(O)CN1C(=O)c2ccc(Oc3ccc([N+](=O)[O-])cc3)cc2C1=O	OX1R antag-2 52.6
Cc1noc(C)c1COc1ccc(C(=O)OCc2nnc(-c3ccc(Cl)cc3)o2)cc1	OX1R antag-1 54, CHO parental Ca 35
NS(=O)(=O)c1ccc(CCNC(=O)c2ccc3c(c2)N(Cc2ccccc2)CCS3)cc1	OX1R antag-2 70.3
COCC(=O)Nc1cc(OC)cc(OC)c1	none
O=C(c1ccccc1)N1CCN(c2ccc(Cl)cc2)CC1	GPR7 antag 19.9
CC(=O)Nc1ccc2nc3c(=O)n(C)c(=O)n(C)c3nc2c1	OX1R antag-2 60
O=[N+]([O-])c1cc(C(F)(F)F)ccc1N1CCC(O)CC1	none
COC(=O)[C@]12C[C@H](CC(=O)NCc3ccc(OC)c(OC)c3)C(=O)N(Cc3ccc4c(c3)OCO4)C1=C[C@H](C(C)(C)C)O[C@@H]2C	none (no result: OX1R antag-1, OX1R antag-2, GPR7 antag, CHO parental Ca)
CCOC(=O)c1cccc(NC(=O)CCNS(=O)(=O)c2cc(Br)cnc2N)c1	OX1R antag-2 62.7
CC(=O)NS(=O)(=O)c1ccc(Nc2ccc([N+](=O)[O-])c3nonc23)cc1	OX1R antag-2 76
NS(=O)(=O)c1ccc(CCNC(=O)CSc2nc3ccsc3c(=O)n2C2CC2)cc1	none
CCn1c(N2CCN(C(=S)NCC(C)C)CC2)nc2ccccc21	none
O=c1[nH]c(=O)c2nnc(N/N=C/c3ccccc3F)nc2[nH]1	none
CCCc1c(-c2ccc(O)cc2)nn(-c2ccc(O)cc2)c1-c1ccc(O)cc1	none (no result: GPR7 antag, GalR3 antagonist)
COc1cc(/C=C2\CC/C(=C\c3cc(OC)c(O)c(OC)c3)C2=O)cc(OC)c1O	OX1R antag-2 90
CCCCN(C(=O)c1ccc(-c2ccc([N+](=O)[O-])cc2)o1)c1c(N)n(CCCC)c(=O)[nH]c1=O	none (no result: GPR7 antag)
Cc1cccc(NC(=O)CNC(=O)[C@@H](Cc2ccccc2)NC(=O)[C@H]2O[C@@H](n3ccc(=O)[nH]c3=O)[C@H](O)[C@@H]2O)c1C	none (no result: OX1R antag-1, OX1R antag-2, GPR7 antag, CHO parental Ca)
S=C(NCc1ccccc1)NCc1ccc(CNC(=S)NCc2ccccc2)cc1	CHO parental Ca 48.3
CCC(C)c1ccc(NC(=O)c2ccco2)cc1 (stereo not given)	none (no result: OX1R antag-1, OX1R antag-2, CHO parental Ca)
CCCN(C(=O)c1cn(CCC)c2ccccc12)c1ccc(Oc2cccnc2)cc1	none (no result: OX1R antag-1, OX1R antag-2, GPR7 antag, CHO parental Ca)
CCCCCCCCN1C(=O)[C@@H](CC(=O)NCCCOCCCC)C[C@@]2(C(=O)OC)C1=C[C@H](C1CCCC1)O[C@@H]2C	none (no result: OX1R antag-1, OX1R antag-2, GPR7 antag, CHO parental Ca)
COC(=O)C(Cc1ccc(OC(=O)c2ccc(Cl)cc2)cc1)N1Cc2ccccc2C1=O (stereo not given)	OX1R antag-1 41, CHO parental Ca 53
CC(C)(C)c1ccc(Cn2c(=N)n(CC(O)c3ccco3)c3ccccc32)cc1 (stereo not given)	GPR7 antag 24 (no result: GalR3 antagonist)
COc1cccc(/C=C2\SC(=S)N(CCC(=O)NNC(=O)c3ccccc3OC)C2=O)c1	none
COc1ccccc1N(CCC#N)C(=S)Nc1ccc(S(=O)(=O)N2CCOCC2)cc1	none (no result: GPR7 antag)
NC(=O)NC(CC(=O)Nc1cccnc1)c1cccc(Br)c1 (stereo not given)	none
O=c1cc(-c2ccccc2)oc2c1ccc1ccccc12	none (no result: OX1R antag-1, OX1R antag-2, GPR7 antag, CHO parental Ca)
N#Cc1c(=O)c2nc(NCc3ccccc3)ncc2n2ccccc12	OX1R antag-2 62
CN(C)CCOC(=O)NC12CC3CC(CC(C3)C1)C2	none
CN(C)c1ccc2nc3c(=O)[nH]c(=O)nc-3n(CC(O)C(O)C(O)CO)c2c1 (stereo not given)	OX1R antag-2 74.0
O=C1Nc2ccccc2C1=O	none (no result: GPR7 antag)
O=C(CN1C(=O)S/C(=C/c2ccccn2)C1=O)N1CCOCC1	OX1R antag-2 55
CCCCCCCCCCCCCCCC[n+]1cccc2ccccc21	OX1R antag-1 63, CHO parental Ca 89
CCn1c(=O)c(C(=O)NNC(=O)c2cccc(Cl)c2)c(O)c2ccccc21	OX1R antag-1 98.3, CHO parental Ca 94.6
Cc1ccc(C)c(NC(=O)CN(C)C(=O)c2ccc(S(=O)(=O)N(C)c3ccccc3)cc2)c1	OX1R antag-2 30 (no result: GPR7 antag)
COc1ccc(OC)c(NC(=O)CSc2nncc3ccc(OC)c(OC)c23)c1	none
Cc1ccc(C)c(NC(=O)c2ccccc2NS(=O)(=O)c2cc([N+](=O)[O-])ccc2C)c1	OX1R antag-2 55.1
CCOC(=O)c1oc2ccc(S(=O)(=O)n3nc(-c4ccccc4)cc3N)cc2c1C	CHO parental Ca 32
Cc1ccc(-c2cc(C(=O)N3CCN(c4ncccn4)CC3)c3cc(Br)ccc3n2)o1	none
NC(=O)c1ccc(SCC(=O)OCC(=O)NC2CCCCCCC2)c([N+](=O)[O-])c1	OX1R antag-2 30 (no result: GPR7 antag)
O=C1OC2(c3ccccc31)c1cc(I)c(O)c(I)c1Oc1c2cc(I)c(O)c1I	OX1R antag-1 106, OX1R antag-2 91, CHO parental Ca 94 (no result: GPR7 antag, GalR3 antagonist)
O=C(N/N=C/c1ccc(Cl)c([N+](=O)[O-])c1)c1cnccn1	OX1R antag-2 56.8
Cc1ccc(CC(=O)Nc2cccc([N+](=O)[O-])c2)cc1	GPR7 antag 19
CCOc1ccc(OCCC(=O)OCC(=O)N2CCN(S(=O)(=O)c3ccc(C)cc3)CC2)cc1	none (no result: GPR7 antag)
COC(=O)C1CCCN1S(=O)(=O)c1ccc([N+](=O)[O-])cc1 (stereo not given)	OX1R antag-2 36
Cc1ccc(-c2nn3c(C)nnc3c3ccccc23)cc1S(=O)(=O)NCCO	none
O=C(c1ccc(F)cc1)N1CCN2C(=O)c3ccccc3C12c1ccccc1 (stereo not given)	none
CCOC(=O)/C=C/S(=O)(=O)c1ccc(NC(C)=O)cc1	GPR7 antag 18
CCOc1nc2c(c(=O)n(C)c(=O)n2C)n1Cc1ccccc1Cl	none
COc1ccc(OC)c(-c2csc(NC(=O)Cn3[nH]c(=O)c4ccccc4c3=O)n2)c1	GPR7 antag 17
CC(C)C(c1nnnn1C(C)(C)C)N1CCC(Cc2ccccc2)CC1 (stereo not given)	CHO parental Ca 42
Cc1cc(C)n(Cc2ccc(Cl)nc2)n1	none
O=C(Nc1cccc(Cl)c1)OCCOC(=O)Nc1cccc(Cl)c1	none (no result: OX1R antag-1, OX1R antag-2, GPR7 antag, CHO parental Ca)
Cc1noc(C)c1CSCC(=O)OCc1nnc(-c2ccc([N+](=O)[O-])cc2)o1	OX1R antag-2 47 (no result: GPR7 antag)
CC1=Nc2ccccc2/C1=C\c1sc(Nc2ccc(C)cc2)nc1O	GPR7 antag 18.9
Cc1c(C(=O)NCc2ccc3c(c2)OCO3)oc2ccccc12	OX1R antag-2 45

High-throughput results deposited in PubChem by The Scripps Research Institute Molecular Screening Center.
